The values below come from PMC4433755 (Clinical cancer research : an official journal of the …, 2015).

The test system of data set [1] is metabolism of JNJ-38877605 in human 12000×g liver supernatant. Format: in vitro ADME. The conditions noted are these: 5 μM 3H-JNJ-38877605, human 12000×g liver supernatant. In outline:
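5 μM 3H-labelled test compound incubated with human 12000×g liver supernatant, with and without specific inhibitors of aldehyde oxidase/CYP2C8 or of CYP-450. Metabolites identified by LC-MS and quantified via the 3H label. Read-out is % inhibition of formation of each metabolite and of summed metabolite formation.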

The nature of data set [2]: phase I first-in-human dose escalation study, toxicity. Format: in vivo.
The next data set relates to Fms. The conditions noted are these: of 246 kinases tested; cited from earlier work.
A short description of data set [3]: metabolite formation in human liver microsomes. Format: in vitro ADME. The conditions noted are these: 5 μM 3H-JNJ-38877605, 120 min. The gist of the method: (§1)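 Radiolabelled (3H) test compound was incubated with human liver subcellular fractions (microsomes or 12000 ×g supernatant). Metabolites were identified by LC-MS and quantified only where a reference standard or 3H label existed. Parallel incubations included specific inhibitors, quercetin (aldehyde oxidase/CYP2C8) or 1-aminobenzotriazole (CYP-450). Results were expressed as % inhibition of metabolite formation.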

Data set [4] is described as follows: plasma metabolite profiling, rabbit. It is filed as in vivo. Conditions: 3H-JNJ-38877605 100 mg/kg, at about Cmax (1-4 h).
A short description of data set [5]: plasma metabolite profiling, dog. Format: in vivo. The conditions noted are these: 3H-JNJ-38877605 2.5 mg/kg, at about Cmax (1-4 h).
The nature of data set [6]: plasma metabolite profiling, rat. It is filed as in vivo. The conditions noted are these: 3H-JNJ-38877605 2.5 mg/kg, at about Cmax (1-4 h).
Data set [7] is described as follows: metabolite formation in human liver 12000 ×g supernatant. It is filed as in vitro ADME. Conditions: 5 μM 3H-JNJ-38877605, 120 min. The gist of the method:
as §1

Data set [8] can be described thus: pharmacokinetics in humans, phase I study. Format: in vivo, human. Conditions: patients. The gist of the method: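 Patients received oral test compound once daily in 21-day cycles: 60 mg starting dose, with 10-40 mg OD levels added later. Blood was sampled at pre-specified times from cycle 1 day 1. Parent and N-desmethyl metabolite M2 were quantified in plasma. Cmax, tmax, t1/2, AUC and terminal elimination rate were calculated.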

The nature of data set [9]: 1-month non-GLP toxicology study in male rabbit, post-mortem kidney changes. Format: in vivo. Conditions: 1-month dosing; for Basophilia, corticotubular with basement membrane thickening, incidence / Dilatation, collecting ducts with amorphous material, incidence / Dilation, corticotubular, extending towards cortex, incidence / Fibrosis, cortical, incidence / Hypertrophy, corticotubular; with spicules and multinucleated cells, incidence: N 4.

Data set [10] is described as follows: plasma metabolite profiling, man. Format: in vivo, human. The conditions noted are these: 60 mg, at about Cmax (1-4 h).
The target in another data set is c-Met Kinase. The conditions noted are these: read-out: IC50 for c-Met Kinase in vitro; cited from earlier work.
Where [11] appears, read: group 2: 50 mg/kg 3/week (150 mg/kg/week).
Setting [12] is: group 3: 100 mg/kg 1/week (100 mg/kg/week).
Where [13] appears, read: group 4: 200 mg/kg 1/week (200 mg/kg/week).
[14] abbreviates: group 5: 100 mg/kg 3/week (300 mg/kg/week).
Where [15] appears, read: group 6: 50 mg/kg 1/day (350 mg/kg/week).

In general, IC50 refers to the concentration that inhibits the measured activity by half.

Bounds are passed on as bounds.

Take `Nn1nnc2ccccc21` [1-aminobenzotriazole]: in data set [1], the “% inhibition of metabolite formation, M1/M2” value is reported as 58%; the “% inhibition of metabolite formation, M3” value came to 1%; the “% inhibition of metabolite formation, M4” value was 70%; the “% inhibition of metabolite formation, UD (sum of all metabolite formation)” value is listed as 19%.
As to `Cn1cc(-c2ccc3nnc(C(F)(F)c4ccc5ncccc5c4)n3n2)cn1` [JNJ-38877605], in data set [2] (40 mg OD), the “patients with grade 1 SCr increase” value is on record as 2/3. Moreover, in [2] (60 mg OD, all 5 subjects, asymptomatic), the “serum creatinine (SCr) increase, CTCAE grade” value is on record as “Grade 1”. In [2] (60 mg OD, in 4 patients), the “time to SCr increase after start of treatment” value lay in the range of 2 to 3 days. Besides, the “glomerular filtration rate by Cr51 measurement” value in [2] (1 patient, 40 mg cohort, cycle 1 day 21 (98 pre-treatment)) is 45 ml/min/1.73m^2. The “decrease of glomerular filtration rate by Cr51 measurement” value in data set [2] (1 patient, 40 mg cohort, pre-treatment to cycle 1 day 21) is > 50%. The renal toxicity result in data set [2] (10 and 20 mg OD) was “no indication of renal toxicity”. In the data set with Fms, the “selectivity for c-Met kinase relative to the next most potently inhibited kinase (Fms)” value is > 833 fold. In addition, the “formation of metabolites after incubation of JNJ-38877605” value in data set [3] turned out to be 12.8. Moreover, the concentration in plasma in [4] is recorded as 22836 ngeq/ml. Besides, in [5], the concentration in plasma was found to be 575 ngeq/ml. In addition, in data set [6], the concentration in plasma is listed as 1466 ngeq/ml. For the same molecule, the “formation of metabolites after incubation of JNJ-38877605” value in [7] is listed as 26.0. Moreover, in [8] (oral OD), the “accumulation after 21 days” value was “virtually no accumulation”. In data set [8] (oral), the plasma half-life result is listed as “short” and the “time of Cmax after ingestion” value is 1.5 to 4 h. Also, in data set [9] (setting [11]), the “Dilatation, collecting ducts with amorphous material, animals graded minimal” value (“Dilatation … animals graded minimal” below) was 3; the “Dilatation, collecting ducts with amorphous material, animals graded moderate” value (“Dilatation … animals graded moderate” for short) came out at 0; the “Dilatation, collecting ducts with amorphous material, animals graded slight” value (shortened to “Dilatation … animals graded slight”) was found to be 0; the “Kidney weights, fold change vs control” value is “×0.93 fold”. In [9] (setting [11]), the “Basophilia, corticotubular with basement membrane thickening, incidence” value (from here on “Basophilia, corticotubular”) turned out to be 2; the “Dilatation, collecting ducts with amorphous material, incidence” value (“Dilatation, collecting ducts … incidence” for short) worked out at 3; the “Dilation, corticotubular, extending towards cortex, incidence” value (shortened to “Dilation, corticotubular … incidence”) stood at 0; the “Fibrosis, cortical, incidence” value worked out at 0. In addition, the “Hypertrophy, corticotubular; with spicules and multinucleated cells, incidence” value (“Hypertrophy, corticotubular” below) in data set [9] (setting [11]) turned out to be 1. Also, in data set [9] (setting [12]), the “Dilatation … animals graded minimal” value turned out to be 1; the “Dilatation … animals graded moderate” value is on record as 0; the “Dilatation … animals graded slight” value was 3; the “Basophilia, corticotubular” value is reported as 2. For the same molecule, in data set [9] (setting [12]), the “Dilatation, collecting ducts … incidence” value was found to be 4; the “Dilation, corticotubular … incidence” value is recorded as 0; the “Fibrosis, cortical, incidence” value is on record as 0; the “Hypertrophy, corticotubular” value was 3. In data set [9] (setting [13]), the “Dilatation … animals graded minimal” value worked out at 0; the “Dilatation … animals graded moderate” value worked out at 1; the “Dilatation … animals graded slight” value turned out to be 3; the “Dilation, corticotubular, extending towards cortex, animals graded minimal” value (“Dilation … animals graded minimal” for short) stood at 2. For the same molecule, in data set [9] (setting [13]), the “Dilation, corticotubular, extending towards cortex, animals graded slight” value (“Dilation, corticotubular … animals graded slight” below) is 1; the “Fibrosis, cortical, animals graded minimal” value stood at 0; the “Fibrosis, cortical, animals graded slight” value was determined as 1; the “Kidney weights, fold change vs control” value is given as “×1.20 fold”. In data set [9] (setting [13]), the “Basophilia, corticotubular” value is 4; the “Dilatation, collecting ducts … incidence” value worked out at 4; the “Dilation, corticotubular … incidence” value turned out to be 3; the “Fibrosis, cortical, incidence” value turned out to be 1. In addition, the “Hypertrophy, corticotubular” value in data set [9] (setting [13]) came to 4. In data set [9] (setting [14]), the “Dilatation … animals graded minimal” value was 1; the “Dilatation … animals graded moderate” value is recorded as 1; the “Dilatation … animals graded slight” value is reported as 2; the “Dilation … animals graded minimal” value is recorded as 2. In [9] (setting [14]), the “Dilation, corticotubular … animals graded slight” value is 1; the “Fibrosis, cortical, animals graded minimal” value is 2; the “Fibrosis, cortical, animals graded slight” value is reported as 0; the “Kidney weights, fold change vs control” value was “×1.13 fold”. In [9] (setting [14]), the “Basophilia, corticotubular” value amounted to 3; the “Dilatation, collecting ducts … incidence” value was 4; the “Dilation, corticotubular … incidence” value turned out to be 3; the “Fibrosis, cortical, incidence” value was 2. The “Hypertrophy, corticotubular” value in [9] (setting [14]) is recorded as 4. Also, in data set [9] (setting [15]), the “Dilatation … animals graded minimal” value turned out to be 0; the “Dilatation … animals graded moderate” value was found to be 2; the “Dilatation … animals graded slight” value amounted to 2; the “Dilation … animals graded minimal” value amounted to 2. In data set [9] (setting [15]), the “Dilation, corticotubular … animals graded slight” value came out at 1; the “Fibrosis, cortical, animals graded minimal” value is on record as 1; the “Fibrosis, cortical, animals graded slight” value came to 1; the “Basophilia, corticotubular” value came to 4. Also, in data set [9] (setting [15]), the “Dilatation, collecting ducts … incidence” value turned out to be 4; the “Dilation, corticotubular … incidence” value came out at 3; the “Fibrosis, cortical, incidence” value was determined as 2; the “Hypertrophy, corticotubular” value was found to be 4. Moreover, the concentration in plasma in data set [10] was 111 ngeq/ml. Further, the IC50 on c-Met Kinase was 4.7 nM.
On to `FC(F)(c1ccc2ncccc2c1)c1nnc2ccc(-c3cn[nH]c3)nn12` [M2], for which the concentration in plasma in data set [4] came to 6388 ngeq/ml; in [5], 31 ngeq/ml; in [6] it was 136 ngeq/ml; in data set [10], 3 ngeq/ml.
As for `O=c1c(O)c(-c2ccc(O)c(O)c2)oc2cc(O)cc(O)c12` [Quercetin], in data set [1], the “% inhibition of metabolite formation, M1/M2” value was determined as 75%; the “% inhibition of metabolite formation, M3” value was 94%; the “% inhibition of metabolite formation, M4” value stood at 73%; the “% inhibition of metabolite formation, UD (sum of all metabolite formation)” value was 112%.
